Test results as given in ChEMBL document CHEMBL2331364, “A synthetic dolastatin 10 analogue suppresses microtubule dynamics, inhibits cell proliferation, and induces apoptotic cell death” (J Med Chem, 2013).
Values belong to the molecule of their own block, whether it stands above or below them. Where a SMILES comes first, the peptide text is derived from it. [ ]: non-standard residue; d: D form. The star is where a group is joined. X1 = COC1=CC(=O)N(C(=O)[C@@H](O*)C(C)C)[C@H]1Cc1ccccc1; NMe2Val = CC(C)[C@@H](C(=O)*)N(C)C; NMeV = CN[C@H](C(=O)O)C(C)C

What was measured:
Capra hircus [1] = species: Capra hircus; experiment: Inhibition of goat brain tubulin polymerization at 5 uM incubated for 20 mins prior to GTP addition measured for 30 mins by 90 degree light scattering-based fluorescence spectrophotometric method
Method in brief: (§1)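 Goat brain tubulin (10 μM) was preincubated with compound (5 μM; or 1, 5, 7, 10 μM) in 1 M monosodium glutamate, 3 mM MgCl2, 1 mM EGTA, 25 mM Pipes pH 6.8 on ice for 20 min. GTP (1 mM) was then added and assembly followed by 90° light scattering at 400 nm for 30 min at 37 °C. Experiment run twice.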

HeLa [2] = experiment: Cytotoxicity against human HeLa cells after 24 to 48 hrs by trypan blue assay; type: functional, cell-based
Method in brief: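 Cells were seeded at 1 × 10^5 cells/mL, grown 24 h at 37 °C in 5% CO2, then given vehicle (0.1% DMSO) or 1–80 nM for a further 24 or 48 h. Attached plus floating cells were counted after trypan blue staining. Percent inhibition was plotted against concentration to give IC50. Average of three independent experiments.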

[3] = Inhibition of goat brain tubulin polymerization incubated for 20 mins prior to GTP addition measured for 30 mins by 90 degree light scattering-based fluorescence spectrophotometric method; design: species or system Capra hircus; method in brief: as §1
Capra hircus [4] = species: Capra hircus; settings: 3 uM
HeLa [5] = experiment: Antiproliferative activity against human HeLa cells assessed as median dose after 24 hrs; type: functional
Method in brief: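 HeLa cells treated for 24 h with each agent alone and in combinations. The median dose (Dm) was taken from the median dose plot, and combination index was computed as CI = (D)1/(Dx)1 + (D)2/(Dx)2.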

HeLa [6] = experiment: Inhibition of mitosis in human HeLa cells assessed as mitotic index at 300 nM after 24 hrs by Hoechst 33258 DNA staining assay (reference value: 4 +/- 0.3 %); type: functional; design: scale not given: the % may be the effect or the level left
Method in brief: (§2)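 HeLa cells were treated for 24 or 48 h with compound or vehicle (0.1% DMSO). DNA was stained with Hoechst 33258 and mitotic cells were counted to give the mitotic index.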

HeLa [7] = experiment: Induction of apoptosis in human HeLa cells assessed as apoptotic cells at 700 nM after 10 hrs by annexin V-FITC/propidium iodide staining-based FACS analysis; type: functional
Method in brief: (§3)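 HeLa cells were exposed for 10 or 24 h, then stained with annexin V and propidium iodide using an apoptosis kit. Apoptotic cells were quantified by FACS. Compounds were dissolved in DMSO.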

HeLa [8] = experiment: Inhibition of mitosis in human HeLa cells assessed as mitotic index at 200 nM after 24 hrs by Hoechst 33258 DNA staining assay (reference value: 4 +/- 0.3 %); type: functional; design: scale not given: the % may be the effect or the level left; method in brief: as §2
HeLa [9] = experiment: Inhibition of mitosis in human HeLa cells assessed as mitotic index at 100 nM after 24 hrs by Hoechst 33258 DNA staining assay (reference value: 4 +/- 0.3 %); type: functional; design: scale not given: the % may be the effect or the level left; method in brief: as §2
HeLa [10] = experiment: Inhibition of mitosis in human HeLa cells assessed as mitotic index at 200 nM after 48 hrs by Hoechst 33258 DNA staining assay (reference value: 4 +/- 0.2 %); type: functional; design: scale not given: the % may be the effect or the level left; method in brief: as §2
HeLa [11] = experiment: Inhibition of mitosis in human HeLa cells after 24 hrs by Hoechst 33258 DNA staining assay; type: functional, cell-based; method in brief: as §2
HeLa [12] = experiment: Induction of apoptosis in human HeLa cells assessed as apoptotic cells at 700 nM after 24 hrs by annexin V-FITC/propidium iodide staining-based FACS analysis; type: functional; method in brief: as §3
HeLa [13] = experiment: Inhibition of mitosis in human HeLa cells assessed as mitotic index at 300 nM after 48 hrs by Hoechst 33258 DNA staining assay (reference value: 4 +/- 0.2 %); type: functional; design: scale not given: the % may be the effect or the level left; method in brief: as §2
HeLa [14] = experiment: Inhibition of mitosis in human HeLa cells assessed as mitotic index at 100 nM after 48 hrs by Hoechst 33258 DNA staining assay (reference value: 4 +/- 0.2 %); type: functional; design: scale not given: the % may be the effect or the level left; method in brief: as §2
SK-N-SH [15] = experiment: Cytotoxicity against human SK-N-SH cells assessed as cell death at 50 uM after 72 hrs by MTT assay; type: functional
SK-N-SH [16] = experiment: Cytotoxicity against human SK-N-SH cells assessed as cell death at 80 uM after 72 hrs by MTT assay; type: functional

SMILES: CC[C@H](C)[C@@H](/C=C/C(=O)NC[C@H]1O[C@@H](C(=O)N[C@@H](Cc2ccccc2)C2=NCCS2)[C@@H](OC)[C@@H]1OC)N(C)C(=O)[C@@H](NC(=O)[C@@H](NC)C(C)C)C(C)C
inhibition (Capra hircus [1]): 19% | IC50 (HeLa [2]): 8.7 nM

SMILES: CC[C@H](C)[C@@H]([C@H](O)CC(=O)NC[C@H]1O[C@@H](C(=O)NCc2ccccc2)[C@@H](OC)[C@@H]1OC)N(C)C(=O)[C@@H](NC(=O)[C@@H](NC)C(C)C)C(C)C
IC50 (HeLa [2]): 16 nM

SMILES: CC[C@H](C)[C@@H]([C@@H](CC(=O)N1CCC[C@H]1[C@H](OC)[C@@H](C)C(=O)N[C@@H](Cc1ccccc1)c1nccs1)OC)N(C)C(=O)[C@@H](NC(=O)[C@H](C(C)C)N(C)C)C(C)C [DOLASTATIN-10]
IC50 [3]: 1200 nM

IC50 [3]: 1500 nM | inhibition (Capra hircus [4]): 50%
SMILES: CC[C@]1(O)C[C@@H]2CN(CCc3c([nH]c4ccccc34)[C@@](C(=O)OC)(c3cc4c(cc3OC)N(C)[C@H]3[C@@](O)(C(=O)OC)[C@H](OC(C)=O)[C@]5(CC)C=CCN6CC[C@]43[C@@H]65)C2)C1 [VINBLASTINE]
Activity (HeLa [5]): 2.3 nM

SMILES: CC[C@H](C)[C@@H]([C@@H](CC(=O)NC[C@H]1O[C@@H](C(=O)NCCc2ccccc2)[C@@H](OC)[C@@H]1OC)OC)N(C)C(=O)[C@@H](NC(=O)[C@@H](NC)C(C)C)C(C)C
IC50 (HeLa [2]): 15 nM

SMILES: CO[C@@H](/C(C)=C/C=C/C(C)=C/c1coc(C)n1)[C@@H](C)[C@@H]1C[C@H](O)[C@@]2(C)O[C@@H]2/C=C/[C@@H](C)[C@H]2C[C@H](CC(=O)O2)C[C@@H]2O[C@H]2C(=O)O1 [RHIZOXIN]
IC50 [3]: 6800 nM

SMILES: COC(=O)Nc1nc2cc(C(=O)c3cccs3)ccc2[nH]1 [NOCODAZOLE]
Activity (HeLa [6]): 36% | Activity (HeLa [7]): 14.7% | Activity (HeLa [8]): 28% | IC50 (HeLa [2]): 178 nM | Activity (HeLa [9]): 22% | Activity (HeLa [10]): 13% | inhibition (HeLa [11]): Dose-dependent effect | Activity (HeLa [12]): 50.5% | Activity (HeLa [13]): 11% | Activity (HeLa [14]): 14%

SMILES: CC[C@H](C)[C@@H](/C=C/C(=O)NC[C@H]1O[C@@H](C(=O)N[C@@H](Cc2ccccc2)C2=NCCS2)[C@@H](OC)[C@@H]1OC)N(C)C(=O)[C@@H](NC(=O)[C@H](C(C)C)N(C)C)C(C)C
inhibition (Capra hircus [1]): 21% | IC50 (HeLa [2]): 8.8 nM

SMILES: COc1cc2c(c(OC)c1OC)-c1ccc(OC)c(=O)cc1[C@@H](NC(C)=O)CC2 [COLCHICINE]
Activity (HeLa [5]): 17.8 nM

SMILES: CC[C@H](C)[C@@H]([C@H](O)CC(=O)NC[C@H]1O[C@H](C(=O)NCc2ccccc2)[C@@H](OC)[C@@H]1OC)N(C)C(=O)[C@@H](NC(=O)[C@@H](NC)C(C)C)C(C)C
IC50 (HeLa [2]): 12 nM

SMILES: CC[C@H](C)[C@@H]([C@H](CC(=O)NC[C@H]1O[C@H](C(=O)N[C@@H](Cc2ccccc2)c2nccs2)[C@@H](OC)[C@@H]1OC)OC)N(C)C(=O)[C@@H](NC(=O)[C@H](C(C)C)N(C)C)C(C)C
IC50 (HeLa [2]): 16 nM

SMILES: COC1=CC(=O)N(C(=O)[C@@H](OC(=O)[C@@H]2CCCN2C(=O)[C@@H]2CCCN2C(=O)[C@H](C(C)C)N(C)C(=O)[C@@H](NC(=O)[C@H](C(C)C)N(C)C)C(C)C)C(C)C)[C@H]1Cc1ccccc1 [DOLASTATIN 15] (NMe2Val-V[NMeV]PP-X1)
IC50 [3]: 23000 nM

SMILES: CC[C@]12C=CCN3CC[C@@]4(c5cc([C@@]6(C(=O)OC)C[C@@H]7C[C@@H](C(C)(F)F)CN(Cc8c6[nH]c6ccccc86)C7)c(OC)cc5N(C)[C@H]4[C@@](O)(C(=O)OC)[C@@H]1OC(C)=O)[C@@H]32 [VINFLUNINE]
Activity (SK-N-SH [15]): 50% | Activity (SK-N-SH [16]): 70%

SMILES: CC[C@H](C)[C@@H]([C@H](CC(=O)NC[C@H]1O[C@H](C(=O)N[C@@H](Cc2ccccc2)c2nccs2)[C@@H](OC)[C@@H]1OC)OC)N(C)C(=O)[C@@H](NC(=O)[C@@H](NC)C(C)C)C(C)C
inhibition (Capra hircus [1]): 10% | IC50 (HeLa [2]): 9.9 nM
